From ChEMBL document CHEMBL5032501, “Total Synthesis and Antimalarial Activity of 2-(p-Hydroxybenzyl)-prodigiosins, Isoheptylprodigiosin, and Geometric Isomers of Tambjamine MYP1 Isolated from Marine Bacteria” (J Med Chem, 2021)

Legend:
Plasmodium falciparum [1] = test: Antiplasmodial activity against asexual stage of chloroquine-sensitive Plasmodium falciparum D6 infected in human erythrocytes assessed as reduction in parasite growth incubated for 72 hrs by SYBR green 1 staining based assay; type: functional, organism-based; conditions: D6, Erythrocyte
How it was run: (§1)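 P. falciparum grown in human erythrocytes at 2% hematocrit in RPMI 1640 with 0.5% Albumax II, hypoxanthine and gentamicin. Assay run at 0.2% parasitemia, 2% hematocrit, triplicate, 72 h at 37 °C under low oxygen. Starting range 2.5–2500 nM, adjusted as needed. SYBR Green I lysis buffer added for 1 h in the dark, fluorescence read at ex 497/em 520 nm. IC50 by nonlinear regression against drug-free controls.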

Plasmodium falciparum [2] = test: Antiplasmodial activity against asexual blood stage of multidrug-resistant Plasmodium falciparum Dd2 infected in human erythrocytes assessed as reduction in parasite growth incubated for 72 hrs by SYBR green 1 staining based assay; type: functional, organism-based; conditions: Dd2, Erythrocyte; how it was run: as §1
Plasmodium falciparum [3] = test: Antiplasmodial activity against asexual blood stage of multidrug-resistant Plasmodium falciparum 7G8 infected in human erythrocytes assessed as reduction in parasite growth incubated for 72 hrs by SYBR green 1 staining based assay; type: functional, organism-based; conditions: 7G8, Erythrocyte; how it was run: as §1
Plasmodium falciparum [4] = test: Antiplasmodial activity against asexual blood stage of multidrug-resistant Plasmodium falciparum TM90C2B infected in human erythrocytes assessed as reduction in parasite growth incubated for 72 hrs by SYBR green 1 staining based assay; type: functional, organism-based; conditions: Erythrocyte
HepG2 = test: Cytotoxicity against human HepG2 cells assessed as reduction in cell viability measured for 48 hrs by MTT assay; type: cell-based; conditions: HepG2, 48 h
Plasmodium yoelii [5] = test: Antimalarial activity against blood stage Plasmodium yoelii infected in CF1 mouse assessed as reduction in parasitemia at 5 mg/kg, po administered once daily for 4 days and measured on day 5 by Giemsa staining based microscopic analysis relative to control; type: functional; set-up: scale not given: the % may be the effect or the level left; conditions: time 4 day
How it was run: (§2)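 Female CF1 mice, 7–8 weeks old, about 30 g, n = 4 per group. Infected iv with 2.5 × 104 P. yoelii (Kenya strain) parasitized erythrocytes from a donor mouse. Dosed orally in PEG-400, 5 or 25 mg/kg once daily for 4 days, starting the day after inoculation. Giemsa-stained tail-vein blood films read the day after the last dose, then weekly to day 28. Parasitemia taken relative to vehicle controls.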

Plasmodium yoelii [6] = test: Antimalarial activity against blood stage Plasmodium yoelii infected in CF1 mouse assessed as reduction in parasitemia at 25 mg/kg, po administered once daily for 4 days and measured on day 5 by Giemsa staining based microscopic analysis relative to control; type: functional; set-up: scale not given: the % may be the effect or the level left; conditions: time 4 day; how it was run: as §2
Plasmodium yoelii [7] = test: Antimalarial activity against blood stage Plasmodium yoelii infected in CF1 mouse assessed as reduction in parasitemia administered orally once daily for 4 days and measured for 28 days by Giemsa staining based microscopic analysis; type: functional; conditions: po, 96 h, time 4 day
How it was run: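 Female CF1 mice, 7–8 weeks old, about 30 g, n = 4 per group. Dosed orally in PEG-400, 5 or 25 mg/kg once daily for 4 days, starting the day after inoculation. Giemsa-stained tail-vein blood films read the day after the last dose, then weekly to day 28. Parasitemia taken relative to vehicle controls.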

[8] = Toxicity in CF-1 mouse infected with blood stage Plasmodium yoelii assessed as reduction in body weight at 5 to 25 mg/kg, po administered once daily for 4 days and measured for 28 days; type: organism-based; conditions: in vivo, 96 h, dose 5-25 mg/kg, time 4 day
How it was run: (§3)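 CF1 mice infected with P. yoelii and given oral doses of 5 or 25 mg/kg in PEG-400 once daily for 4 days. Checked daily for mortality, morbidity and signs of toxicity. Body weight, grooming, posture and locomotion monitored over the study, to day 28. Compared with the vehicle control group.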

[9] = Toxicity in CF-1 mouse infected with blood stage Plasmodium yoelii assessed as behavioral changes at 5 to 25 mg/kg, po administered once daily for 4 days and measured for 28 days; type: organism-based; conditions: in vivo, 96 h, dose 5-25 mg/kg, time 4 day; how it was run: as §3
[10] = Therapeutic index, ratio of IC50 for cytotoxicity against human HepG2 cells to IC50 for antiplasmodial activity against asexual blood stage of chloroquine-sensitive Plasmodium falciparum D6 infected in human erythrocytes

Structure (SMILES): CCCCCCCc1cc(/C=C2\N=C(c3ccc[nH]3)C=C2OC)[nH]c1C.Cl
- IC50 (Plasmodium falciparum [1]): 4.2 nM
- IC50 (Plasmodium falciparum [2]): 4.5 nM
- IC50 (Plasmodium falciparum [3]): 4.1 nM
- IC50 (Plasmodium falciparum [4]): 2.5 nM
- IC50 (HepG2): 1350 nM
- Activity (Plasmodium yoelii [5]): 89%
- Activity (Plasmodium yoelii [6]): 100%
- ED50 (Plasmodium yoelii [7]): 2.6 mg/kg/day
- ED90 (Plasmodium yoelii [7]): 9.2 mg/kg/day
- Activity [8]: Non-Toxic
- Activity [9]: Non-Toxic
- selectivity ratio [10]: 320

Structure (SMILES): CCCCCCCc1cc(/C=C2\N=C(c3ccc(Cc4ccc(O)cc4)[nH]3)C=C2OC)[nH]c1C.Cl
- IC50 (Plasmodium falciparum [1]): 48 nM
- IC50 (Plasmodium falciparum [2]): 54 nM
- IC50 (Plasmodium falciparum [3]): 44 nM
- IC50 (Plasmodium falciparum [4]): 40 nM
- IC50 (HepG2): 9240 nM
- Activity (Plasmodium yoelii [5]): 25%
- Activity (Plasmodium yoelii [6]): 37%
- Activity [8]: Non-Toxic
- Activity [9]: Non-Toxic
- selectivity ratio [10]: 192

Structure (SMILES): CCCCCc1cc(/C=C2\N=C(c3ccc[nH]3)C=C2OC)[nH]c1C.Cl
- IC50 (Plasmodium falciparum [1]): 8 nM
- IC50 (Plasmodium falciparum [2]): 7.3 nM
- IC50 (Plasmodium falciparum [3]): 9.2 nM
- IC50 (Plasmodium falciparum [4]): 8.8 nM
- IC50 (HepG2): 1070 nM
- Activity (Plasmodium yoelii [5]): 63%
- Activity (Plasmodium yoelii [6]): 100%
- ED50 (Plasmodium yoelii [7]): 3.7 mg/kg/day
- ED90 (Plasmodium yoelii [7]): 17 mg/kg/day
- Activity [8]: Non-Toxic
- Activity [9]: Non-Toxic
- selectivity ratio [10]: 134

Structure (SMILES): COC1=CC(c2ccc[nH]2)=N/C1=C\c1cc(CCCCC(C)C)c(C)[nH]1.Cl
- IC50 (Plasmodium falciparum [1]): 4.1 nM
- IC50 (Plasmodium falciparum [2]): 2.1 nM
- IC50 (Plasmodium falciparum [3]): 2.1 nM
- IC50 (Plasmodium falciparum [4]): 2.6 nM
- IC50 (HepG2): 1490 nM
- Activity (Plasmodium yoelii [5]): 65%
- Activity (Plasmodium yoelii [6]): 100%
- ED50 (Plasmodium yoelii [7]): 2.7 mg/kg/day
- ED90 (Plasmodium yoelii [7]): 5.9 mg/kg/day
- Activity [8]: Non-Toxic
- Activity [9]: Non-Toxic
- selectivity ratio [10]: 363

Structure (SMILES): CCCCCCc1cc(/C=C2\N=C(c3ccc[nH]3)C=C2OC)[nH]c1C.Cl
- IC50 (Plasmodium falciparum [1]): 5.9 nM
- IC50 (Plasmodium falciparum [2]): 3.4 nM
- IC50 (Plasmodium falciparum [3]): 3.6 nM
- IC50 (Plasmodium falciparum [4]): 4.6 nM
- IC50 (HepG2): 2420 nM
- Activity (Plasmodium yoelii [5]): 70%
- Activity (Plasmodium yoelii [6]): 100%
- ED50 (Plasmodium yoelii [7]): 1.5 mg/kg/day
- ED90 (Plasmodium yoelii [7]): 4.8 mg/kg/day
- Activity [8]: Non-Toxic
- Activity [9]: Non-Toxic
- selectivity ratio [10]: 410

Structure (SMILES): C=CCCCCCCCCc1ccc(C2=N/C(=C\NCCC=C)C(OC)=C2)[nH]1.Cl
- IC50 (Plasmodium falciparum [1]): 8.9 nM
- IC50 (Plasmodium falciparum [2]): 6.5 nM
- IC50 (Plasmodium falciparum [4]): 2.6 nM
- IC50 (HepG2): 1600 nM
- Activity (Plasmodium yoelii [5]): 0%
- Activity (Plasmodium yoelii [6]): 42%
- Activity [8]: Non-Toxic
- Activity [9]: Non-Toxic
- selectivity ratio [10]: 180

Structure (SMILES): CCCCc1cc(/C=C2\N=C(c3ccc(Cc4ccc(O)cc4)[nH]3)C=C2OC)[nH]c1C.Cl
- IC50 (Plasmodium falciparum [1]): 12 nM
- IC50 (Plasmodium falciparum [2]): 12 nM
- IC50 (Plasmodium falciparum [3]): 16 nM
- IC50 (Plasmodium falciparum [4]): 17 nM
- IC50 (HepG2): 8880 nM
- Activity (Plasmodium yoelii [5]): 0%
- Activity (Plasmodium yoelii [6]): 6%
- Activity [8]: Non-Toxic
- Activity [9]: Non-Toxic
- selectivity ratio [10]: 740

Structure (SMILES): CCCCCCc1cc(/C=C2\N=C(c3ccc(Cc4ccc(O)cc4)[nH]3)C=C2OC)[nH]c1C.Cl
- IC50 (Plasmodium falciparum [1]): 9 nM
- IC50 (Plasmodium falciparum [2]): 11 nM
- IC50 (Plasmodium falciparum [3]): 13 nM
- IC50 (Plasmodium falciparum [4]): 12 nM
- IC50 (HepG2): 9930 nM
- Activity (Plasmodium yoelii [5]): 0%
- Activity (Plasmodium yoelii [6]): 9%
- Activity [8]: Non-Toxic
- Activity [9]: Non-Toxic
- selectivity ratio [10]: 1100

Structure (SMILES): CCCCc1cc(/C=C2\N=C(c3ccc[nH]3)C=C2OC)[nH]c1C.Cl
- IC50 (Plasmodium falciparum [1]): 11 nM
- IC50 (Plasmodium falciparum [2]): 5.6 nM
- IC50 (Plasmodium falciparum [3]): 8.7 nM
- IC50 (Plasmodium falciparum [4]): 8.5 nM
- IC50 (HepG2): 3320 nM
- Activity (Plasmodium yoelii [5]): 67%
- Activity (Plasmodium yoelii [6]): 100%
- ED50 (Plasmodium yoelii [7]): 2.5 mg/kg/day
- ED90 (Plasmodium yoelii [7]): 8.5 mg/kg/day
- Activity [8]: Non-Toxic
- Activity [9]: Non-Toxic
- selectivity ratio [10]: 301

Structure (SMILES): CCCCCc1cc(/C=C2\N=C(c3ccc(Cc4ccc(O)cc4)[nH]3)C=C2OC)[nH]c1C.Cl
- IC50 (Plasmodium falciparum [1]): 16 nM
- IC50 (Plasmodium falciparum [2]): 28 nM
- IC50 (Plasmodium falciparum [3]): 27 nM
- IC50 (Plasmodium falciparum [4]): 29 nM
- IC50 (HepG2): 7020 nM
- Activity (Plasmodium yoelii [5]): 0%
- Activity (Plasmodium yoelii [6]): 0%
- Activity [8]: Non-Toxic
- Activity [9]: Non-Toxic
- selectivity ratio [10]: 439

Structure (SMILES): CCCCCc1cc(/C=C2\N=C(c3ccc(Cc4ccc(OC)cc4)[nH]3)C=C2OC)[nH]c1C.Cl
- IC50 (Plasmodium falciparum [1]): 2.4 nM
- IC50 (Plasmodium falciparum [2]): 3.2 nM
- IC50 (Plasmodium falciparum [3]): 5.6 nM
- IC50 (Plasmodium falciparum [4]): 2.3 nM
- IC50 (HepG2): 2640 nM
- Activity (Plasmodium yoelii [5]): 60%
- Activity (Plasmodium yoelii [6]): 100%
- ED50 (Plasmodium yoelii [7]): 3.6 mg/kg/day
- ED90 (Plasmodium yoelii [7]): 18 mg/kg/day
- Activity [8]: Non-Toxic
- Activity [9]: Non-Toxic
- selectivity ratio [10]: 1100

Structure (SMILES): COC1=CC2=N/C1=C\NCC/C=C/CCCCCCCCc1ccc2[nH]1.Cl
- IC50 (Plasmodium falciparum [1]): 22 nM
- IC50 (Plasmodium falciparum [2]): 16 nM
- IC50 (Plasmodium falciparum [4]): 13 nM
- IC50 (HepG2): 29400 nM
- Activity (Plasmodium yoelii [5]): 0%
- Activity (Plasmodium yoelii [6]): 100%
- ED50 (Plasmodium yoelii [7]): 15 mg/kg/day
- ED90 (Plasmodium yoelii [7]): 16 mg/kg/day
- Activity [8]: Non-Toxic
- Activity [9]: Non-Toxic
- selectivity ratio [10]: 1340

Structure (SMILES): O=C1C(O)=C([C@H]2CC[C@H](c3ccc(Cl)cc3)CC2)C(=O)c2ccccc21 [ATOVAQUONE]
- IC50 (Plasmodium falciparum [1]): 0.1 nM
- IC50 (Plasmodium falciparum [3]): 0.2 nM

Structure (SMILES): CCN(CC)CCCC(C)Nc1ccnc2cc(Cl)ccc12 (stereo unspecified) [CHLOROQUINE]
- Activity (Plasmodium yoelii [5]): 100%
- Activity (Plasmodium yoelii [6]): 100%
